Data: ChEMBL document CHEMBL2384929, “Synthesis and biological evaluation of fluoro analogues of antimitotic phenstatin” (Bioorg Med Chem, 2013)

Columns and labels:
UO-31 = assay: Cytotoxicity against human UO31 cells assessed as growth inhibition at 10 uM after 48 hrs by SRB assay; type: functional; details: UO-31, 48 h, read-out: GI
Method in brief: (§1)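 Single-dose NCI 60-cell screen at 10 µM with 48 h exposure and sulforhodamine B read-out. Values are percentage growth per cell line. A summary ratio counts cell lines with 0–50% growth over all cell lines tested.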

NCI-H522 = assay: Cytotoxicity against human NCI-H522 cells assessed as growth inhibition at 10 uM after 48 hrs by SRB assay; type: functional; details: NCI-H522, 48 h, read-out: GI; method in brief: as §1
NCI/ADR-RES = assay: Cytotoxicity against human NCI/ADR-RES cells assessed as growth inhibition at 10 uM after 48 hrs by SRB assay; type: functional; details: read-out: GI; method in brief: as §1
SNB-75 = assay: Cytotoxicity against human SNB75 cells assessed as growth inhibition at 10 uM after 48 hrs by SRB assay; type: functional; details: SNB-75, 48 h, read-out: GI; method in brief: as §1
KM12 = assay: Cytotoxicity against human KM12 cells assessed as growth inhibition at 10 uM after 48 hrs by SRB assay; type: functional; details: KM12, 48 h, read-out: GI; method in brief: as §1
MDA-MB-468 = assay: Cytotoxicity against human MDA-MB-468 cells assessed as growth inhibition at 10 uM after 48 hrs by SRB assay; type: functional; details: MDA-MB-468, 48 h, read-out: GI; method in brief: as §1
SR = assay: Cytotoxicity against human SR cells assessed as growth inhibition at 10 uM after 48 hrs by SRB assay; type: functional; details: read-out: GI; method in brief: as §1
HCC 2998 = assay: Cytotoxicity against human HCC2998 cells assessed as growth inhibition at 10 uM after 48 hrs by SRB assay; type: functional; details: HCC 2998, 48 h, read-out: GI; method in brief: as §1
UACC-257 = assay: Cytotoxicity against human UACC257 cells assessed as growth inhibition at 10 uM after 48 hrs by SRB assay; type: functional; details: UACC-257, 48 h, read-out: GI; method in brief: as §1
PC-3 = assay: Cytotoxicity against human PC3 cells assessed as growth inhibition at 10 uM after 48 hrs by SRB assay; type: functional; details: PC-3, 48 h, read-out: GI; method in brief: as §1
Ovis aries = species: Ovis aries; assay: Inhibition of sheep brain tubulin assembly at 100 uM by DAPI staining-based fluorescence assay
Method in brief: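 Tubulin from sheep brain, purified by two assembly–disassembly cycles, at about 2–3 mg/mL in 0.1 M MES, 0.5 mM MgCl2, 1 mM EGTA, 1 mM GTP, pH 6.6. Assembly followed by DAPI fluorescence at 37 °C. Single-point inhibition tested at 100 µM. IC50 is the concentration halving the assembly rate relative to no compound, mean of two experiments, with reference inhibitors run the same day.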

HOP-62 = assay: Cytotoxicity against human HOP62 cells assessed as growth inhibition at 10 uM after 48 hrs by SRB assay; type: functional; details: HOP-62, 48 h, read-out: GI; method in brief: as §1
SW-620 = assay: Cytotoxicity against human SW620 cells assessed as growth inhibition at 10 uM after 48 hrs by SRB assay; type: functional; details: SW-620, 48 h, read-out: GI; method in brief: as §1
HL-60(TB) = assay: Cytotoxicity against human HL-60(TB) cells assessed as growth inhibition at 10 uM after 48 hrs by SRB assay; type: functional; details: HL-60, 48 h, read-out: GI
Method in brief: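 Single high dose of 10 µM in the NCI 60-cell disease-oriented human tumour panel, with 48 h exposure and sulforhodamine B read-out of percentage growth.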

M14 = assay: Cytotoxicity against human M14 cells assessed as growth inhibition at 10 uM after 48 hrs by SRB assay; type: functional; details: M14, 48 h, read-out: GI; method in brief: as §1
MDA-MB-435 = assay: Cytotoxicity against human MDA-MB-435 cells assessed as growth inhibition at 10 uM after 48 hrs by SRB assay; type: functional; details: MDA-MB-435, 48 h, read-out: GI; method in brief: as §1
HCT-15 = assay: Cytotoxicity against human HCT15 cells assessed as growth inhibition at 10 uM after 48 hrs by SRB assay; type: functional; details: HCT-15, 48 h, read-out: GI; method in brief: as §1
MCF7 = assay: Cytotoxicity against human MCF7 cells assessed as growth inhibition at 10 uM after 48 hrs by SRB assay; type: functional; details: MCF7, 48 h, read-out: GI; method in brief: as §1
K562 = assay: Cytotoxicity against human K562 cells assessed as growth inhibition at 10 uM after 48 hrs by SRB assay; type: functional; details: K562, 48 h, read-out: GI; method in brief: as §1

| SMILES | inhibition of growth at 10 µM (UO-31) [%] | inhibition of growth at 10 µM (NCI-H522) [%] | inhibition of growth at 10 µM (NCI/ADR-RES) [%] | inhibition of growth at 10 µM (SNB-75) [%] | inhibition of growth at 10 µM (KM12) [%] | inhibition of growth at 10 µM (MDA-MB-468) [%] | inhibition of growth at 10 µM (SR) [%] | inhibition of growth at 10 µM (HCC 2998) [%] | inhibition of growth at 10 µM (UACC-257) [%] | inhibition of growth at 10 µM (PC-3) [%] | inhibition (Ovis aries) [%] | inhibition of growth at 10 µM (HOP-62) [%] | inhibition of growth at 10 µM (SW-620) [%] | inhibition of growth at 10 µM (HL-60(TB)) [%] | inhibition of growth at 10 µM (M14) [%] | inhibition of growth at 10 µM (MDA-MB-435) [%] | inhibition of growth at 10 µM (HCT-15) [%] | inhibition of growth at 10 µM (MCF7) [%] | inhibition of growth at 10 µM (K562) [%] |
| --- | --- | --- | --- | --- | --- | --- | --- | --- | --- | --- | --- | --- | --- | --- | --- | --- | --- | --- | --- |
| COc1ccc(C(=O)c2cc(F)c(F)c(OC)c2F)c(OC)c1NC(C)=O | 30 | 83 | 55 | 44 | 57 | 81 | 49 | 31 | 21 | 27 | 39 | 30 | 37 | – | – | – | – | – | – |
| COc1ccc(C(=O)c2ccc(OC)c(N)c2OC)cc1F | – | 45 | – | – | 59 | 81 | 61 | 72 | – | – | 45 | – | 77 | 49 | 43 | 100 | 53 | 52 | 71 |
